Test results: ChEMBL document CHEMBL2417469, “Synthesis of novel analogs of 2-pyrazoline obtained from [(7-chloroquinolin-4-yl)amino]chalcones and hydrazine as potential antitumor and antimalarial agents” (Eur J Med Chem, 2013)

Assays:
[1] = Toxicity in RBC (unknown origin) assessed as hemolysis after 48 hrs at 20 to 80 ug/ml by spectrophotometry; type: cell-based, Erythrocyte; conditions: red blood cells (RBC); read-out: Activity
How it was run: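 Red blood cells at 5% hematocrit in RPMI 1640 exposed to 20, 40 and 80 µg/mL for 48 h at 37 °C; free hemoglobin read spectrophotometrically at 542 nm.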

Plasmodium falciparum = assay: Antimalarial activity against Plasmodium falciparum NF54 infected in human serum at 20 ug/ml after 48 hrs by fluorometric method; type: functional
How it was run: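 Asynchronous P. falciparum NF54 at 1.5–2% parasitemia, 5% hematocrit in RPMI with 10% human serum, exposed 48 h at 37 °C under 90% N2/5% CO2/5% O2 at the stated concentration; parasite DNA stained with ethidium bromide after proteinase K lysis; viability % = (Flu treated − medium)/(Flu untreated − medium) ×100; triplicate.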

T47D = assay: Cytotoxicity against human T47D cells after 48 hrs by SRB assay; type: functional
How it was run: (§1)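 NCI 60-cell screen. Cells grew 24 h (37 °C, 5% CO2) before compound was added. Compounds were in DMSO and diluted in medium with gentamicin, then tested at five levels (100, 10, 1.0, 0.1, 0.01 µM) with 48 h continuous exposure. Adherent cells were fixed with TCA (10% final) and stained with 0.4% SRB, absorbance read at 515 nm. A time-zero plate was included. LC50 is the concentration giving 50% loss of protein relative to time zero.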

CAKI-1 = assay: Cytotoxicity against human Caki1 cells after 48 hrs by SRB assay; type: functional; conditions: CAKI-1, 48 h
How it was run: (§2)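 NCI 60-cell-line screen. Cells preincubated 24 h at 37 °C, 5% CO2; time-zero plates TCA-fixed. Compounds dissolved in DMSO and tested at five concentrations (100, 10, 1.0, 0.1, 0.01 µM) for 48 h continuous exposure. Adherent cells fixed with cold TCA (10% final), then SRB stained; absorbance at 515 nm. GI50, TGI and LC50 calculated from growth relative to time-zero and untreated controls.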

RXF 393 = assay: Cytotoxicity against human RXF393 cells after 48 hrs by SRB assay; type: functional; conditions: RXF 393, 48 h; how it was run: as §2
ACHN = assay: Cytotoxicity against human ACHN cells after 48 hrs by SRB assay; type: functional; conditions: for CC50: read-out: LC50 (the source's name); how it was run: as §2
A498 = assay: Cytotoxicity against human A498 cells after 48 hrs by SRB assay; type: functional; conditions: A498, 48 h; for CC50: read-out: LC50 (the source's name); how it was run: as §2
SK-OV-3 = assay: Cytotoxicity against human SKOV3 cells after 48 hrs by SRB assay; type: functional; conditions: SK-OV-3, 48 h; how it was run: as §2
OVCAR-8 = assay: Cytotoxicity against human OVCAR8 cells after 48 hrs by SRB assay; type: functional; conditions: OVCAR-8, 48 h; how it was run: as §2
OVCAR-5 = assay: Cytotoxicity against human OVCAR5 cells after 48 hrs by SRB assay; type: functional; conditions: OVCAR-5, 48 h; how it was run: as §2
SK-MEL-28 = assay: Cytotoxicity against human SK-MEL-28 cells after 48 hrs by SRB assay; type: functional; conditions: SK-MEL-28, 48 h; for CC50: read-out: LC50 (the source's name); how it was run: as §2
Malme-3M = assay: Cytotoxicity against human MALME-3M cells after 48 hrs by SRB assay; type: functional; how it was run: as §2
U-251 = assay: Cytotoxicity against human U251 cells after 48 hrs by SRB assay; type: functional; conditions: U-251, 48 h; for CC50: read-out: LC50 (the source's name); how it was run: as §1
SF-539 = assay: Cytotoxicity against human SF539 cells after 48 hrs by SRB assay; type: functional; conditions: SF-539, 48 h; for CC50: read-out: LC50 (the source's name); how it was run: as §2
SF-295 = assay: Cytotoxicity against human SF295 cells after 48 hrs by SRB assay; type: functional; conditions: SF-295, 48 h; how it was run: as §2
SW-620 = assay: Cytotoxicity against human SW620 cells after 48 hrs by SRB assay; type: functional; conditions: SW-620, 48 h; how it was run: as §1
HT-29 = assay: Cytotoxicity against human HT-29 cells after 48 hrs by SRB assay; type: functional; conditions: HT-29, 48 h; how it was run: as §2
HCT-116 = assay: Cytotoxicity against human HCT116 cells after 48 hrs by SRB assay; type: functional; conditions: HCT-116, 48 h; how it was run: as §2
COLO 205 = assay: Cytotoxicity against human COLO205 cells after 48 hrs by SRB assay; type: functional; conditions: COLO 205, 48 h; how it was run: as §2
SR = assay: Cytotoxicity against human SR cells after 48 hrs by SRB assay; type: functional; how it was run: as §1
RPMI-8226 = assay: Cytotoxicity against human RPMI8226 cells after 48 hrs by SRB assay; type: functional; conditions: RPMI-8226, 48 h; how it was run: as §2
MOLT-4 = assay: Cytotoxicity against human MOLT4 cells after 48 hrs by SRB assay; type: functional; conditions: MOLT-4, 48 h; how it was run: as §2
K562 = assay: Cytotoxicity against human K562 cells after 48 hrs by SRB assay; type: functional; conditions: K562, 48 h; how it was run: as §2
CCRF-CEM = assay: Cytotoxicity against human CCRF-CEM cells after 48 hrs by SRB assay; type: functional; how it was run: as §2
TK-10 = assay: Cytotoxicity against human TK10 cells after 48 hrs by SRB assay; type: functional; conditions: TK-10, 48 h; how it was run: as §1
NCI-H322M = assay: Cytotoxicity against human NCI-H322M cells after 48 hrs by SRB assay; type: functional; how it was run: as §2

Structure (SMILES): COc1cc(C2CC(c3cccc(Nc4ccnc5cc(Cl)ccc45)c3)=NN2C=O)cc(OC)c1OC (stereo not drawn)
- hemolysis at 48 h [1]: 3.4%
- inhibition at 20 µg/mL (Plasmodium falciparum): 24.6%
- GI50 (T47D): 0.65 µM
- LC50 (concentration giving 50% cell kill relative to time zero) (T47D): 69.3 µM
- GI50 (CAKI-1): 0.55 µM
- LC50 (CAKI-1): 12.1 µM
- GI50 (RXF 393): 1.54 µM
- LC50 (concentration killing 50% of cells) (RXF 393): 73.4 µM
- GI50 (ACHN): 1.27 µM
- CC50 (ACHN): > 100 µM
- GI50 (A498): 0.29 µM
- CC50 (A498): > 100 µM
- GI50 (SK-OV-3): 1.4 µM
- LC50 (concentration killing 50% of cells) (SK-OV-3): > 100 µM
- GI50 (OVCAR-8): 2.06 µM
- LC50 (50% net cell kill) (OVCAR-8): > 100 µM
- GI50 (OVCAR-5): 4.32 µM
- LC50 (OVCAR-5): > 100 µM
- GI50 (SK-MEL-28): 1.02 µM
- CC50 (SK-MEL-28): 97.1 µM
- GI50 (Malme-3M): 0.81 µM
- LC50 (Malme-3M): > 100 µM
- GI50 (U-251): 0.45 µM
- CC50 (U-251): > 100 µM
- GI50 (SF-539): 0.81 µM
- CC50 (SF-539): 55.5 µM
- GI50 (SF-295): 0.38 µM
- LC50 (SF-295): > 100 µM
- GI50 (SW-620): 0.47 µM
- LC50 (SW-620): > 100 µM
- GI50 (HT-29): 0.4 µM
- LC50 (HT-29): 4.99 µM
- GI50 (HCT-116): 0.4 µM
- LC50 (HCT-116): 6.71 µM
- GI50 (COLO 205): 0.64 µM
- LC50 (COLO 205): > 100 µM
- GI50 (SR): 0.34 µM
- LC50 (SR): > 100 µM
- GI50 (RPMI-8226): 8.83 µM
- LC50 (concentration killing 50% of cells) (RPMI-8226): > 100 µM
- GI50 (MOLT-4): 0.59 µM
- LC50 (MOLT-4): > 100 µM
- GI50 (K562): 0.43 µM
- LC50 (concentration killing 50% of cells) (K562): > 100 µM
- GI50 (CCRF-CEM): 0.65 µM
- LC50 (concentration killing 50% of cells relative to time zero) (CCRF-CEM): > 100 µM

Structure (SMILES): O=CN1N=C(c2ccc(Nc3ccnc4cc(Cl)ccc34)cc2)CC1c1ccc(Cl)cc1 (stereo not drawn)
- inhibition at 20 µg/mL (Plasmodium falciparum): 1.1%
- GI50 (T47D): 1.56 µM
- LC50 (concentration giving 50% cell kill relative to time zero) (T47D): > 100 µM
- GI50 (TK-10): 9.57 µM
- LC50 (concentration giving 50% cell loss vs time zero) (TK-10): > 100 µM
- GI50 (CAKI-1): 0.41 µM
- LC50 (CAKI-1): > 100 µM
- GI50 (RXF 393): 1.88 µM
- LC50 (concentration killing 50% of cells) (RXF 393): > 100 µM
- GI50 (ACHN): 1 µM
- CC50 (ACHN): > 100 µM
- GI50 (A498): > 100 µM
- CC50 (A498): > 100 µM
- GI50 (SK-OV-3): 0.57 µM
- LC50 (concentration killing 50% of cells) (SK-OV-3): > 100 µM
- GI50 (OVCAR-8): 3.22 µM
- LC50 (50% net cell kill) (OVCAR-8): > 100 µM
- GI50 (OVCAR-5): 6.46 µM
- LC50 (OVCAR-5): > 100 µM
- GI50 (SK-MEL-28): 0.76 µM
- CC50 (SK-MEL-28): > 100 µM
- LC50 (Malme-3M): > 100 µM
- GI50 (U-251): 0.51 µM
- CC50 (U-251): > 100 µM
- GI50 (SF-539): 0.58 µM
- CC50 (SF-539): > 100 µM
- GI50 (SF-295): 0.27 µM
- LC50 (SF-295): > 100 µM
- GI50 (SW-620): 0.48 µM
- LC50 (SW-620): > 100 µM
- GI50 (HT-29): 0.41 µM
- LC50 (HT-29): > 100 µM
- GI50 (HCT-116): 0.5 µM
- LC50 (HCT-116): > 100 µM
- GI50 (COLO 205): 2.4 µM
- LC50 (COLO 205): > 100 µM
- GI50 (NCI-H322M): > 100 µM
- LC50 (50% lethal concentration) (NCI-H322M): > 100 µM
- GI50 (SR): 0.32 µM
- LC50 (SR): > 100 µM
- GI50 (MOLT-4): 0.53 µM
- LC50 (MOLT-4): > 100 µM
